LYP act: increases human PTPN22 phosphatase activity; recombinant LYP, DiFMUP fluorescence; 0 = plate median, 100 = signal doubled; 96,000 tested, 0.11% active; Q9Y2R2; activation, % at 2 µM; AID 697;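 active = activation at 2 µM above a set limit, the mean plus 5 SD, cut at about 37% in these data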
PLK1 inh: PLK1 (human) kinase inhibition; P53350; recombinant PLK1 kinase, TR-FRET peptide phosphorylation; inhibition, % at 10 µM; 97,000 tested, 0.53% active; AID 619;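 active = inhibition of 50% or more in the single-concentration screen; inactive = inhibition below 50%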;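 note: 0% = DMSO max control and 100% = H-89 dihydrochloride min control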
EphB4 antag: antagonists of human EphB4-ephrin-B2 interaction | P54760 | EphB4 LBD / TNYL-RAW-Alexa532 peptide, fluorescence polarization | inhibition, % at 7 µM | 97,000 tested, 0.15% active;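 active = inhibition above the screen-wide mean inhibition plus 3 SD, cut at about 15% in these data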;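 note: 0% = DMSO wells and 100% = excess unlabeled TNYL-RAW peptide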
LYP inh 2: blocks human PTPN22 phosphatase activity | 96,000 tested, 0.21% active | recombinant LYP catalytic domain, DiFMUP fluorescence | Q9Y2R2 | inhibition, % at 2 µM;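 active = inhibition at 2 µM at or above a set limit, the screen mean plus 3 SD, cut at about 24% in these data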;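 note: 0% = DMSO with enzyme and 100% = enzyme fully blocked by orthovanadate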
PLK1 PBD inh: blocks phosphopeptide binding to human Plk1 polo box domain | P53350 | Plk1 PBD phosphopeptide binding, fluorescence polarization | inhibition, %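 (tested at about 20 µM)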 | 97,000 tested, 0.13% active; in the data active = inhibition above about 34%, passing the limit was not always enough
HIV Rev-RRE inh: HIV Rev-RRE protein-RNA interaction inhibition. 97,000 tested, 0.79% active. inhibition, % at 8 µM. AID 704. P05866. Rev peptide-RRE RNA binding, FRET;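 active = inhibition above the screen-wide mean plus 3 SD, cut at about 35% in these data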;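 note: 0% = median DMSO wells and 100% = median Neomycin B control wells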
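Probe or stimulus: fluorescein-Rev peptide as binding partner; assay system: Cy5-tagged RRE RNA duplex with fluorescein-tagged Rev peptide; timing: 5 min compound–RNA preincubation, then 15 min with peptide, 25 °C; medium: HEPES pH 7.5 buffer with KCl, MgCl2, NaCl and EDTA; signal: fluorescein-to-Cy5 FRET, 480 nm excitation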
* = called active by the depositor; / = not tested or not shown; [ ] = remark or other dose. An excerpt weighted towards active compounds, which were near 2% of everything screened.

SMILES	LYP act	PLK1 inh	EphB4 antag	LYP inh 2	PLK1 PBD inh	HIV Rev-RRE inh
CNC(=S)N(Cc1ccc2c(c1)OCO2)C1CC(=O)N(c2ccc(F)cc2)C1=O (stereo not given)	0	1	-6	6	42	2
Cc1nn(C)c(C)c1/C=N/N=C1\CCC2C3CCc4cc(O)ccc4C3CCC12C (stereo not given)	6	-10	-3	-9	-10	-3
COC(=O)CSc1nc(C)cc(C(F)(F)F)c1C#N	-11	-5	15	8	12	11
c1ccc(-c2cn3nc(-c4ccccc4)c(-c4ccccc4)nc3n2)cc1	-7	-18	7	11	26	98*[fluorescence artefact?]
Cc1nn2c(=O)c(NC(=O)c3ccc(F)cc3)cnc2s1	1	-6	-5	0	-3	2
CN(C)/C=C/C(=O)c1ccc(F)cc1	-23	-8	-2	26*	-17	2
COc1cccc(-c2csc3nc[nH]c(=O)c23)c1	-2	61*	-5	-3	-8	8
O=C(CC(c1ccco1)C1CCCCC1=O)c1ccccc1 (stereo not given)	9	-1	2	-8	-16	5
Cc1cc(C(F)(F)F)c(C#N)c(Sc2ccccc2)n1	5	-4	-5	-1	-24	13
COc1cccc(C2=CC(c3ccc(N(C)C)cc3)n3ncnc3N2)c1 (stereo not given)	2	-10	1	-5	-7	34
COc1cccc(-n2c(SCC(=O)N3CCOCC3)nnc2-c2c[nH]c3ccccc23)c1	/	63*	2	/	7	8
COc1ccc(N2C(=O)[C@@H]3[C@H](C2=O)[C@H]2c4ccccc4C=CN2[C@@H]3C(=O)Nc2ccccc2)cc1	0	-12	7	-1	-154	119*[fluorescence artefact?]
CCOc1cc(N(CC)CC)ccc1/C=C(/C#N)c1nc2ccccc2[nH]1	-2	-50	-6	4	-202	132*[fluorescence artefact?]
Nc1c(C(=O)Nc2nccs2)sc2nc(-c3cccs3)cc(C(F)(F)F)c12	-11	-37	2	7	-10	104*[fluorescence artefact?]
CC(C)(C)c1ccc(S(=O)(=O)N2CC(=O)Nc3ccccc32)cc1	9	-12	-5	-7	1	5
Cc1cccc(NC(=O)c2ccc(S(=O)(=O)N(C)C)cc2)n1	-7	-7	18*	7	-21	1
COC(=O)CSc1snnc1-c1ccc(Cl)cc1Cl	4	-10	6	-3	-8	9
CCOC(=O)c1sc(/N=C/c2c(C)[nH]n(-c3ccccc3)c2=O)c(C#N)c1C	8	-8	3	-11	-89	70*
Cc1ccc(C2C(C(=O)c3ccco3)=C(O)C(=O)N2c2nnc(C)s2)cc1 (stereo not given)	-3	-10	-1	8	-28	48*
COc1ccc(C(O)c2nccn2Cc2ccccc2)cc1 (stereo not given)	6	-7	-3	-7	20	0
Cc1ccc(CNc2ccc3c(c2)OCO3)cc1	-2	-6	1	2	-50	75*
CCOC(=O)C1=C(CSc2nc3c(cc2C#N)CN(C)CC3)OC(N)=C(C#N)C1c1ccccc1 (stereo not given)	1	-4	2	-4	2	57*
COc1cc(COCC(O)CN2CCOCC2)cc(OC)c1OC (stereo not given)	3	-6	-6	-5	-2	4
CCN(CC)c1ccc(-c2nnc(SCC(=O)Nc3ccccc3C#N)n2-c2ccccc2)cc1	-18	-16	0	20	-20	1
CCN1CCN(CC(=O)NC2CCCC2)C(=O)C1=O	/	68*	1	/	-22	8
COc1ccc(/C=C/c2ccncc2)c2ccccc12	10	-14	-3	-10	-11	141*[fluorescence artefact?]
COc1cccc(-c2nc(CS(=O)(=O)CC(=O)NC3CCCc4ccccc43)c(C)o2)c1 (stereo not given)	-2	-15	-2	-1	26	3
COc1ccc(C(=O)c2ccc(OC)c3cccc(O)c23)cc1OC	0	-5	0	2	-17	0

From PubChem BioAssay
